Test results from article PMC5191920 (Biochimica et biophysica acta, 2016).
Entries after “also recorded” stand apart in the source; their conditions may differ. Ends that are not written are not given here.

What was measured:
[1] = DMPC vesicle clearance; format: physicochemical; conditions: peptide 100 ng/ml, DMPC 1 mg/ml, PBS, 24 °C, 60 min, absorbance 432 nm
How it was run: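 Multilamellar DMPC vesicles (1 mg/ml) made by resuspending dried lipid in PBS and vortexing for 5 min. Peptide added to 100 ng/ml final. Absorbance at 432 nm read every 5 s for 60 min at 24 °C with fast shaking to prevent settling. Turbidity compared with a PBS-only control.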

[2] = Circular dichroism spectroscopy; format: physicochemical; conditions: 37 °C; for helicity, with TFE: 20% trifluoroethanol
How it was run: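 Peptides at 0.2 mg/mL (final) in 10 mM phosphate buffer, with or without 20% trifluoroethanol, held at 37 °C. Far-UV spectra recorded from 190 to 240 nm on a spectropolarimeter. Ellipticity in mdeg converted to mean residue ellipticity (deg cm² dmol⁻¹).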

[3] = system: isolated human LDL; assay: Isothermal titration calorimetry, binding to LDL; conditions: for binding to LDL by ITC: isolated human LDL injected into peptide, PBS pH 7.4
How it was run: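 Human LDL and HDL isolated by ultracentrifugation. Lipoprotein titrated into a cell holding peptide or buffer alone: one initial injection, then 35 injections spaced 180 s apart. Heat monitored throughout and thermograms integrated to isotherms.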

[4] = system: isolated human HDL; assay: Isothermal titration calorimetry, binding to HDL; conditions: isolated human HDL injected into peptide, PBS pH 7.4
How it was run: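 Human HDL isolated by ultracentrifugation. Lipoprotein titrated into cell holding peptide or buffer alone: one small initial injection, then 35 injections, 180 s apart, with heat monitored continuously. Thermograms integrated to binding isotherms.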

[5] = DMP cross-linking, SDS-PAGE; format: physicochemical; conditions: PBS, DMP:peptide 30:1, 2 h room temperature
How it was run: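 Homo-bifunctional amine-reactive crosslinker dimethylpimelimidate reacted with peptide at 30:1 molar ratio (crosslinker:peptide) in PBS for 2 h at room temperature. Quenched with 1 M Tris. Products resolved by SDS-PAGE under reducing conditions and stained with Coomassie blue to visualise oligomeric species.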

[6] = target: human ABCA1 (Homo sapiens, UniProt O95477); assay: Cholesterol efflux, ABCA1 transfected BHK cells; format: cell-based; conditions: ABCA1 expressing BHK cells, 18 h
Chain of human ABCA1 (O95477 whole entry): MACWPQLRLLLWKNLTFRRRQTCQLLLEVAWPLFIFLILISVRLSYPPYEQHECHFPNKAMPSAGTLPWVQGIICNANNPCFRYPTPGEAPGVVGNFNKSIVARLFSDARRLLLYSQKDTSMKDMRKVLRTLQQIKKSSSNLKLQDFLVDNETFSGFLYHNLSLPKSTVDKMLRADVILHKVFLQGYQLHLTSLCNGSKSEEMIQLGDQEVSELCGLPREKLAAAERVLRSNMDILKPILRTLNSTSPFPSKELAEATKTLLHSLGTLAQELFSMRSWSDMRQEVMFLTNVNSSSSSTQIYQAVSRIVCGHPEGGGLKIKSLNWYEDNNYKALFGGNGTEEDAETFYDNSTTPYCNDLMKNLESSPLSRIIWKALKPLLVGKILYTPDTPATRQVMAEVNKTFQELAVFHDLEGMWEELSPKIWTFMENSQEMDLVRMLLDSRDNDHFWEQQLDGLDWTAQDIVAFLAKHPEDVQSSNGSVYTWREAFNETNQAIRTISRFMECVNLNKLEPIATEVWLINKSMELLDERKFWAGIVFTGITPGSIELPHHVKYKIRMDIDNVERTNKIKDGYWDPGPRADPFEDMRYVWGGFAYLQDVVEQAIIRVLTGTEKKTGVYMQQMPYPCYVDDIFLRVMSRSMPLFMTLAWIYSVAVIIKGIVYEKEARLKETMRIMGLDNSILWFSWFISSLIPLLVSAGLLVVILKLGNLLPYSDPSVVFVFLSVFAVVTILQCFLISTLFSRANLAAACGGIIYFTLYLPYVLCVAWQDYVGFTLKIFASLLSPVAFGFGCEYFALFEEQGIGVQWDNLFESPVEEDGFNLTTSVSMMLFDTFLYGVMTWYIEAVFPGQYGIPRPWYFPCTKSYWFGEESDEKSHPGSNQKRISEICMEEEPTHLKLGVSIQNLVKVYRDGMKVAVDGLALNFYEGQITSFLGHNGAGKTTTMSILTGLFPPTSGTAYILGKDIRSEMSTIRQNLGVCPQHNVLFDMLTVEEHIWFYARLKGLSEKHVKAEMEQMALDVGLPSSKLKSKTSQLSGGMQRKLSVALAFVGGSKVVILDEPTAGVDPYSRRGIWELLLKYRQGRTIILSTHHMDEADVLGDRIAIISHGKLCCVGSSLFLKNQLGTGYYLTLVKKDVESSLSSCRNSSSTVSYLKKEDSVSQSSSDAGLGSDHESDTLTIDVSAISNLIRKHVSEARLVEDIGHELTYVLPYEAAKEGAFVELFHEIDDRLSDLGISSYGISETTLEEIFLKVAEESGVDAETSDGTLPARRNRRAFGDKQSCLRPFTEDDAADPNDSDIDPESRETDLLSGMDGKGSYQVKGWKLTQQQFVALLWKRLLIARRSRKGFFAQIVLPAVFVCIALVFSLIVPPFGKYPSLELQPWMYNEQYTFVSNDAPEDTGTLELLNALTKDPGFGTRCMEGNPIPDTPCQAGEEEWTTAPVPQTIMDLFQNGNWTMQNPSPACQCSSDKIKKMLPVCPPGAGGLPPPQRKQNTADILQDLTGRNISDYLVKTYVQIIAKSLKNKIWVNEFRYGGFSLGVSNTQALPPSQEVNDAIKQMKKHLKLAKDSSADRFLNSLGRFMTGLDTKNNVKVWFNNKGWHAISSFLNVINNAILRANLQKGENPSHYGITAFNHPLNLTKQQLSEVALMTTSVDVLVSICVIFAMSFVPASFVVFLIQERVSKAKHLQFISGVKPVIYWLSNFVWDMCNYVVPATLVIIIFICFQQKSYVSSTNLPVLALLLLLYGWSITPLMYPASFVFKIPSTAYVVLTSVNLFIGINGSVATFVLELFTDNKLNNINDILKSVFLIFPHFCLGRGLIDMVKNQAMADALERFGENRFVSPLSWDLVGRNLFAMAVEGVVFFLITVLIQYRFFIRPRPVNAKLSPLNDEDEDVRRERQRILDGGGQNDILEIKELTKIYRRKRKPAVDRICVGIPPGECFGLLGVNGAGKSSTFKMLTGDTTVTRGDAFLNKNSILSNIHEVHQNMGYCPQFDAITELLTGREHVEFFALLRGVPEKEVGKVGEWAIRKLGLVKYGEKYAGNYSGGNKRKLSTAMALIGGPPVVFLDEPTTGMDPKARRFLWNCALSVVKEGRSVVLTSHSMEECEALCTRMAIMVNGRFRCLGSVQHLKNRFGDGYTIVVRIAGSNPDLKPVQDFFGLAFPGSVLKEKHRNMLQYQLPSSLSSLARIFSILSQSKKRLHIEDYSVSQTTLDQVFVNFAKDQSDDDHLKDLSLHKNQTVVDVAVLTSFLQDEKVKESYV
How it was run: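 BHK cells stably expressing human ABCA1 labelled 18 h with [3H]cholesterol in DMEM plus 10% fetal calf serum. Cells were washed, then switched to serum-free DMEM with 0.1 mg/ml fatty acid-free BSA. Peptide over a concentration range, or PBS, added for 18 h. Media filtered, cells lysed in 0.1% SDS/0.1 N NaOH, both counted by liquid scintillation. Efflux = media counts/(media + cell counts) × 100.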

[7] = system: apoB containing lipoproteins in human plasma; format: binding; conditions: FPLC separation, VLDL plus LDL
How it was run: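 FITC-labelled peptide incubated with human plasma for 1 h at 37 °C. Separated on two Superose 6 columns in series in Tris buffer (10 mM Tris, 150 mM NaCl, 0.5 mM EDTA, 0.01% azide) at 0.5 mL/min, collecting 0.5 mL fractions. Enzymatic phospholipid assay located VLDL, LDL and HDL. Fluorescence read at ex 485 / em 535 nm. Each peak expressed as percent of total fluorescence.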

[8] = system: lipoproteins in human plasma; assay: Exchangeability of LDL-bound peptide among lipoproteins; conditions: FITC labeled B38 on isolated LDL, then human plasma 1 h at 37 °C, FPLC
How it was run: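 FITC-labelled peptide co-incubated with isolated human LDL for 1 h at 37 °C. LDL repurified by FPLC to remove unbound peptide, and LDL fractions pooled and concentrated. Peptide-loaded LDL then incubated with PBS or human plasma for 1 h at 37 °C. Transfer of fluorescent peptide to other lipoprotein classes measured.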

[9] = system: human red blood cells; assay: Red blood cell lysis assay; format: cell-based; conditions: human RBCs, 0 – 100 µM, 2 h room temperature, 1% Triton X-100 = 100% lysis
How it was run: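 Human erythrocytes washed 5 times in PBS with 5% glucose, pH 7.4. Incubated with peptide at 0–100 µM for 2 h at room temperature, then pelleted at 1000×g for 5 min. Supernatant absorbance read at 450 nm. 1% Triton X-100 served as the 100% lysis reference.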

[10] = system: BHK cells; assay: Visual cytotoxicity during cholesterol efflux experiments; format: cell-based; conditions: during the cholesterol efflux experiments
[11] = system: cells; conditions: ref [48]; cited from earlier work
[12] = 0.2 mg/mL peptide, 10 mM phosphate buffer

DWLKAFYDKVAEKLKEAFPDWAKAAYDKAAEKAKEAA [5A, reference compound]
solubilization / clearance of DMPC vesicles [1]: rapidly cleared the solution

EKLKAKLKEGGEKLKAKLKE [FLANK]
helicity, with TFE [2, 12]: 38%
secondary structure by CD, aqueous solution ([2]; 10 mM phosphate buffer, no TFE): random coil structure
binding to LDL by ITC [3]: did not appear to bind strongly to either lipoprotein
binding to HDL by ITC [4]: did not appear to bind strongly to either lipoprotein
oligomeric forms in aqueous solution [5]: only found as monomer and dimer in aqueous solution
cholesterol efflux, ABCA1 cells [6]: ineffective in promoting cholesterol efflux
solubilization / clearance of DMPC vesicles [1]: did not solubilize DMPC vesicles

EKLKAKLKEGGGLSDEAVTSLLPQLIEVSSPGGEKLKAKLKE [B07]
helicity, with TFE [2, 12]: 40%
secondary structure by CD, aqueous solution ([2]; 10 mM phosphate buffer, no TFE): random coil structure

EKLKAKLKEGGKATLELSPWQMSALVQVHASQPSSFHDFPDLGGEKLKAKLKE [B61]
helicity, with TFE [2, 12]: 60%
secondary structure by CD, aqueous solution ([2]; 10 mM phosphate buffer, no TFE): random coil structure

EKLKAKLKEGGLNIKRGIISALLVPPETEEAGGEKLKAKLKE [B04]
helicity, with TFE [2, 12]: 43%
secondary structure by CD, aqueous solution ([2]; 10 mM phosphate buffer, no TFE): random coil structure

EKLKAKLKEGGQELQRYLSLVGQVYSTLVTYISDWWTLGGEKLKAKLKE [B38]
helicity, with TFE [2, 12]: 59%
helicity, aqueous solution ([2]; 0.2 mg/mL peptide, 10 mM phosphate buffer, no TFE): 40.1%
secondary structure by CD, aqueous solution ([2]; 10 mM phosphate buffer, no TFE): α-helical secondary structure; also recorded: formed an α-helix in aqueous buffer
helicity, with POPC vesicles ([2]; POPC vesicles added (also printed POPS)): 42.4%
secondary structure by CD, with POPC vesicles ([2]; POPC vesicles added): slight increase in helicity
total binding energy for LDL relative to HDL ([3]; ITC, isolated human LDL vs. HDL): 2.7 times
lipoprotein binding of synthesized HCD peptides ([3]; ITC, lipoprotein class not specified): showed significant lipoprotein binding capacity
shape of ITC thermal energy curve ([3]; binding to lipoprotein particles): U-shaped curve
binding to LDL by ITC [3]: high affinity binding to both isolated HDL and LDL; also recorded: only peptide with significant binding affinity for LDL
binding energy in buffer control ([3]; peptide in buffer control (no LDL)): lack of significant binding energy
binding to HDL by ITC [4]: high affinity binding to both isolated HDL and LDL; also recorded: found to bind to high density lipoprotein (HDL) but with lower affinity than LDL
oligomeric forms in aqueous solution [5]: presence of B38 oligomers in aqueous solution
percent of peptide bound to apoB containing lipoproteins [7]: 17%
exchangeability between lipoproteins [8]: could exchange between lipoproteins; also recorded: exchangeable between lipoproteins
cholesterol efflux, ABCA1 cells [6]: capable of ABCA1-dependent cholesterol efflux from cells; also recorded: promotes ABCA1 specific cholesterol efflux
solubilization / clearance of DMPC vesicles [1]: rapidly cleared the solution; also recorded: does not clear DMPC vesicles as rapidly
concentration above which a small amount of red cell lysis occurs [9]: above 30 uM
visual evidence of cytotoxicity [10]: no visual evidence of cytotoxicity was observed

apoB: large amphipathic protein, structural scaffold of several classes of lipoproteins
cholesterol efflux from cells [11]: does not promote cholesterol efflux from cells
